Measurements from PubChem BioAssay AID588750 (Vanderbilt Specialized Chemistry Center, 2011).
Active and inactive are the calls of the source.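 The calls were made as follows: active = compounds with a dose-dependent response, reported with half-maximal potency and percent of the acetylcholine maximum; inactive = the rest.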

Molecular target: Muscarinic acetylcholine receptor M3 (Rattus norvegicus) (UniProt P08483)
Assay: rat M3 receptor positive allosteric modulation, dose response, selectivity assay for M4 PAM project, CHO cells, Fluo-4 calcium mobilization (AID 588750)
Settings: CHO rat M3, Fluo-4 calcium mobilization; series mostly up to 30 µM
In short: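 system = CHO cells stably expressing cloned rat M3 muscarinic receptor | reagent = acetylcholine at EC20, followed by acetylcholine at EC80 | timing = compound pre-incubation 144 s before ACh EC20, read at 37 °C | signal = kinetic calcium fluorescence with Fluo-4 AM dye loaded at 2.3 µM | control set = maximal acetylcholine response at 1 mM for normalization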

| SMILES | outcome |
| --- | --- |
| Cc1nc2sc(C(=O)NCc3ccncn3)c(N)c2c(C)c1Cl | inactive |
| Cc1nc2sc(C(=O)NC3CC3)c(N)c2c(C)c1Cl | inactive |
| Cc1nc2sc(C(=O)NCc3ccncc3)c(N)c2c(C)c1Cl | inactive |
| Cc1nc2sc(C(=O)NCc3ccccc3)c(N)c2c(C)c1Cl | inactive |
| Cc1nc2sc(C(=O)NCc3cccc(F)c3F)c(N)c2c(C)c1Cl | inactive |
| Cc1nc2sc(C(=O)NCCc3ccncc3)c(N)c2c(C)c1Cl | inactive |
| Cc1nc2sc(C(=O)NCc3ccc4c(c3)OCO4)c(N)c2c(C)c1Cl | inactive |
| Cc1nc2sc(C(=O)NCc3cccnc3)c(N)c2c(C)c1Cl | inactive |
| Cc1nc2sc(C(=O)NCc3nccs3)c(N)c2c(C)c1Cl | inactive |
